Results taken from ChEMBL document CHEMBL4477265, “Design and synthesis of cis-restricted benzimidazole and benzothiazole mimics of combretastatin A-4 as antimitotic agents with apoptosis inducing ability” (Bioorg Med Chem Lett, 2016).
Calls of active or inactive are those of the source. The rule behind the calls is not given here.

Columns and labels:
[1] = system: HeLa; assay: Antiproliferative activity against human HeLa cells after 48 hrs by sulforhodamine B assay; assay type: functional
[2] = system: HepG2; assay: Antiproliferative activity against human HepG2 cells after 48 hrs by sulforhodamine B assay; assay type: functional; settings: HepG2, 48 h
[3] = system: A549; assay: Antiproliferative activity against human A549 cells after 48 hrs by sulforhodamine B assay; assay type: functional; settings: A549, 48 h
[4] = system: DU-145; assay: Antiproliferative activity against human DU145 cells after 48 hrs by sulforhodamine B assay; assay type: functional; settings: DU-145, 48 h
[5] = system: HeLa; assay: Cell cycle arrest in human HeLa cells assessed as accumulation at G0 phase at 40 nM after 48 hrs by propidium iodide staining based flow cytometry (reference value: 5.64%); assay type: functional
[6] = system: HeLa; assay: Cell cycle arrest in human HeLa cells assessed as accumulation at G0 phase at 60 nM after 48 hrs by propidium iodide staining based flow cytometry (reference value: 5.64%); assay type: functional
[7] = system: HeLa; assay: Cell cycle arrest in human HeLa cells assessed as accumulation at G1 phase at 40 nM after 48 hrs by propidium iodide staining based flow cytometry (reference value: 73.28%); assay type: functional
[8] = system: HeLa; assay: Cell cycle arrest in human HeLa cells assessed as accumulation at G1 phase at 60 nM after 48 hrs by propidium iodide staining based flow cytometry (reference value: 73.28%); assay type: functional
[9] = system: HeLa; assay: Cell cycle arrest in human HeLa cells assessed as accumulation at S phase at 40 nM after 48 hrs by propidium iodide staining based flow cytometry (reference value: 3.52%); assay type: functional
[10] = system: HeLa; assay: Cell cycle arrest in human HeLa cells assessed as accumulation at S phase at 60 nM after 48 hrs by propidium iodide staining based flow cytometry (reference value: 3.52%); assay type: functional
[11] = system: HeLa; assay: Cell cycle arrest in human HeLa cells assessed as accumulation at G2/M phase at 40 nM after 48 hrs by propidium iodide staining based flow cytometry (reference value: 17.56%); assay type: functional
[12] = system: HeLa; assay: Cell cycle arrest in human HeLa cells assessed as accumulation at G2/M phase at 60 nM after 48 hrs by propidium iodide staining based flow cytometry (reference value: 17.56%); assay type: functional
[13] = system: HeLa; assay: Induction of inner mitochondrial membrane potential depolarization in isolated mitochondria from human HeLa cells at 40 to 60 nM after 48 hrs by JC-1 staining based fluorescence plate reader assay; assay type: functional
Procedure, shortened: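 Mitochondria isolated and incubated with JC-1 dye alongside treatment at 40 and 60 nM; red/green fluorescence emission ratio recorded as the index of inner membrane potential, with untreated mitochondria as control.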

[14] = target: Tubulin (Sus scrofa) (UniProt P02554+P02550); assay: Inhibition of porcine brain tubulin polymerization at 3 uM measured at 1 min interval for 1 hr by fluorescence plate reader assay relative to control
Procedure, shortened: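 Tubulin polymerization followed by fluorescence (excitation 360 nm, emission 420 nm) over 1 h at 37 °C, test agents at 3 μM; inhibition expressed as percentage of polymerization versus untreated control.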

[15] = target: Tubulin (Sus scrofa, UniProt P02554+P02550); assay: Inhibition of porcine brain tubulin polymerization measured at 1 min interval for 1 hr by fluorescence plate reader assay
[16] = system: HeLa; assay: Cell cycle arrest in human HeLa cells assessed as accumulation at G2/M phase after 48 hrs by propidium iodide staining based flow cytometry; assay type: functional
[17] = target: Tubulin (Homo sapiens) (UniProt P68371+Q9H4B7+P0DPH7+P68366+Q13509+Q71U36+P04350+Q3ZCM7+P07437+P68363+Q9BQE3+Q6PEY2+Q13885+Q9BVA1+Q9BUF5); assay: Inhibition of tubulin polymerization in human HeLa cells assessed as induction of microtubule disruption at 60 nM after 48 hrs by confocal microscopic analysis; assay type: cell-based
Procedure, shortened: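 HeLa cells grown on sterile cover slips, exposed 48 h at 60 nM, immunostained with α-tubulin antibody; microtubule network organization examined by confocal imaging.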

[18] = system: HeLa; assay: Induction of apoptosis in human HeLa cells assessed as caspase-3 activation using AFC-labeled caspase-3 substrate at 40 to 60 nM after 24 to 48 hrs by fluorescence plate reader assay relative to combretastatin A-4; assay type: functional
Procedure, shortened: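 HeLa cells exposed at 40 and 60 nM; caspase-3 and caspase-9 activity measured fluorimetrically with conjugated caspase substrates at two time points.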

[19] = system: HeLa; assay: Induction of apoptosis in human HeLa cells assessed as caspase-9 activation using AFC-labeled substrate at 40 to 60 nM after 24 to 48 hrs by fluorescence plate reader assay relative to combretastatin A-4

Sequence of Tubulin (Sus scrofa) (P02550 whole entry, looked up): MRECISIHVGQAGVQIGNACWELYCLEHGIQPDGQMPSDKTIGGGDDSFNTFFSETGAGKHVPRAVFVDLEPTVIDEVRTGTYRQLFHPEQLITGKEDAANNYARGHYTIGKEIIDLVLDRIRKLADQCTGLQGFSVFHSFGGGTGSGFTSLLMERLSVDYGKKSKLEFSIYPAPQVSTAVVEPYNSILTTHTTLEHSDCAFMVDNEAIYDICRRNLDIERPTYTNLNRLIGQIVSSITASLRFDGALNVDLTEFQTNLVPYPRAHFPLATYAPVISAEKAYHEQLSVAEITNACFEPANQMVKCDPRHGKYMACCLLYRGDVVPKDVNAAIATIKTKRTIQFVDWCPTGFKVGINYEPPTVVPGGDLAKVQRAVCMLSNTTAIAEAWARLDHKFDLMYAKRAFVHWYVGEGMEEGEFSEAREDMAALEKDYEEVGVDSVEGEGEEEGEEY
Sequence of Tubulin (Sus scrofa) (P02554 whole entry, looked up): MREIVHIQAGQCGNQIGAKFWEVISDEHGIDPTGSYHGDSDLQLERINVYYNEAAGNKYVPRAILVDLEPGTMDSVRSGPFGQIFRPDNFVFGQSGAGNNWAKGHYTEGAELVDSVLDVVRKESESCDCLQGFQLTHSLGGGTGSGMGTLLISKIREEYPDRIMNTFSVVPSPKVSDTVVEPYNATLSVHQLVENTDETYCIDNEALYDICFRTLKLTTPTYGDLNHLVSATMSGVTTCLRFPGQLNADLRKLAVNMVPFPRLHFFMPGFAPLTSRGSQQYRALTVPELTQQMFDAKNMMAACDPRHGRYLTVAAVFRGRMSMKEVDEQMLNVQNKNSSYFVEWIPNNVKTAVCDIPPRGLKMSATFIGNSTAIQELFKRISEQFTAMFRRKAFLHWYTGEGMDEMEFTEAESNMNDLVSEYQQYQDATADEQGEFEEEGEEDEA

GI50 [1] [µM]	GI50 [2] [µM]	GI50 [3] [µM]	GI50 [4] [µM]	Structure (SMILES)	other results
–	–	38.2	32.1	COc1ccc2nc(-c3cccnc3-c3ccc(C(F)(F)F)cc3)[nH]c2c1	–
0.06	0.08	0.06	0.07	COc1ccc(/C=C\c2cc(OC)c(OC)c(OC)c2)cc1O [COMBRETASTATIN A4]	Activity [5]: 25.87%; Activity [6]: 24.78%; Activity [7]: 17.92%; Activity [8]: 17.29%; Activity [9]: 17.34%; Activity [10]: 16.44%; Activity [11]: 38.87%; Activity [12]: 41.48%; Activity [13]: Active
4.8	2.8	1.8	1.2	COc1ccc(S(=O)(=O)Nc2cccnc2Nc2ccc(O)cc2)cc1 [ABT-751]	–
8.1	–	13.3	–	COc1ccc(-c2ncccc2-c2nc3ccc(OC)cc3s2)cc1	–
20.4	32.5	19.5	–	FC(F)(F)c1ccc(-c2ncccc2-c2nc3ccc(Cl)cc3s2)cc1	–
–	–	–	34.7	COc1ccc(-c2ncccc2-c2nc3ccc(Cl)cc3[nH]2)cc1	–
16.6	44.8	27.6	12	COc1ccc2nc(-c3cccnc3-c3ccc(OC)c(OC)c3)[nH]c2c1	–
6.2	2.2	1.7	6.8	COc1ccc2nc(-c3cccnc3-c3ccc(OC)c(OC)c3)sc2c1	–
0.04	0.079	0.091	0.052	COc1ccc2nc(-c3cccnc3-c3cc(C(F)(F)F)ccc3Cl)sc2c1	Activity [5]: 8.13%; Activity [6]: 20.47%; Activity [7]: 43%; Activity [8]: 15.19%; Activity [9]: 24.62%; Activity [10]: 10.3%; Activity [11]: 24.26%; Activity [12]: 54.05%; inhibition [14]: 68.3%; IC50 [15]: 1.91 µM; Activity [16]: Dose-dependent effect; inhibition [17]: Active; Activity [13]: Active; fold change (FC) [18]: 2; fold change (FC) [19]: 2
7.7	1.9	7.9	4.19	COc1ccc(-c2ncccc2-c2nc3cc(OC)c(OC)cc3[nH]2)cc1OC	–
15.8	–	18.4	–	FC(F)(F)c1ccc(-c2ncccc2-c2nc3ccc(Cl)cc3[nH]2)cc1	–
1.8	0.7	0.2	3.6	COc1ccc(-c2ncccc2-c2nc3ccccc3s2)cc1OC	–

Continued, molecule first:

Structure (SMILES)	GI50 [1] [µM]	GI50 [2] [µM]	GI50 [3] [µM]	GI50 [4] [µM]	other results
COc1cc(-c2ncccc2-c2nc3ccccc3s2)cc(OC)c1OC	4.8	3.5	3.2	4.1	–
COc1ccc(-c2ncccc2-c2nc3ccc(OC)cc3[nH]2)cc1	–	–	–	19.6	–
COc1cc2nc(-c3cccnc3-c3cc(OC)c(OC)c(OC)c3)[nH]c2cc1OC	1.7	1.5	2.5	0.6	–
COc1ccc2nc(-c3cccnc3-c3cc(C(F)(F)F)ccc3Cl)[nH]c2c1	0.15	0.76	0.75	0.21	–
COc1ccc2nc(-c3cccnc3-c3ccc(C(F)(F)F)cc3)sc2c1	15.7	–	17	–	–
FC(F)(F)c1ccc(Cl)c(-c2ncccc2-c2nc3ccc(Cl)cc3s2)c1	5.8	1.2	1.5	–	–
COc1ccc(-c2ncccc2-c2nc3cc(OC)c(OC)cc3[nH]2)cc1	21.4	42.5	19.5	–	–
COc1ccc(-c2ncccc2-c2nc3ccccc3[nH]2)cc1OC	–	12.4	–	5.8	–
COc1ccc(-c2ncccc2-c2nc3cc(OC)c(OC)cc3s2)cc1	11.3	30.9	59.1	–	–
COc1cc(-c2ncccc2-c2nc3ccccc3[nH]2)cc(OC)c1OC	2.6	3.5	4.5	14.6	–
FC(F)(F)c1ccc(Cl)c(-c2ncccc2-c2nc3ccccc3s2)c1	4.89	15	7.41	5.49	–
COc1ccc(-c2ncccc2-c2nc3ccc(Cl)cc3s2)cc1	7.7	3.9	7.9	0.19	–
COc1cc2nc(-c3cccnc3-c3cc(OC)c(OC)c(OC)c3)sc2cc1OC	1.6	0.5	0.5	0.6	–
COc1ccc(-c2ncccc2-c2nc3cc(OC)c(OC)cc3s2)cc1OC	13.5	1.2	7.58	5.91	–
COc1ccc2nc(-c3cccnc3-c3cc(OC)c(OC)c(OC)c3)[nH]c2c1	5	0.84	1.5	0.29	–
COc1ccc2nc(-c3cccnc3-c3cc(OC)c(OC)c(OC)c3)sc2c1	0.06	0.26	0.13	0.18	Activity [5]: 13.27%; Activity [6]: 25.35%; Activity [7]: 51.22%; Activity [8]: 19.54%; Activity [9]: 11.86%; Activity [10]: 14.3%; Activity [11]: 23.65%; Activity [12]: 40.8%; inhibition [14]: 60.1%; IC50 [15]: 2.01 µM; Activity [16]: Dose-dependent effect; inhibition [17]: Active; Activity [13]: Active; fold change (FC) [18]: 2; fold change (FC) [19]: 2
